From PubChem BioAssay AID489030 (Sanford-Burnham Center for Chemical Genomics, 2010)
“And” between values parts separate entries of the source, which are not always exact repeats. Equal values may be shown once. Among all 330,000 compounds or so, about 2,400 (0.73%) were called active. For the sample, actives were picked, then their nearest neighbours and some compounds at random. A number with no mark means an inactive call. How the source made its calls: active means inhibition of at least 40% at 20 µM; inactive means the rest.

target: Apoptotic protease-activating factor 1 (Homo sapiens) (UniProt O14727); test: blockers of Apaf-1-driven caspase-3 activation – biochemical, DEVD-Rh110 fluorescence, uHTS, primary screen (AID 489030); conditions: reconstituted apoptosome caspase-3 activity, at 20 µM, hits give high values;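 further: plate controls were DMSO wells for no effect and DEVD-CHO caspase inhibitor wells for full effect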
Sequence (O14727 whole entry, looked up): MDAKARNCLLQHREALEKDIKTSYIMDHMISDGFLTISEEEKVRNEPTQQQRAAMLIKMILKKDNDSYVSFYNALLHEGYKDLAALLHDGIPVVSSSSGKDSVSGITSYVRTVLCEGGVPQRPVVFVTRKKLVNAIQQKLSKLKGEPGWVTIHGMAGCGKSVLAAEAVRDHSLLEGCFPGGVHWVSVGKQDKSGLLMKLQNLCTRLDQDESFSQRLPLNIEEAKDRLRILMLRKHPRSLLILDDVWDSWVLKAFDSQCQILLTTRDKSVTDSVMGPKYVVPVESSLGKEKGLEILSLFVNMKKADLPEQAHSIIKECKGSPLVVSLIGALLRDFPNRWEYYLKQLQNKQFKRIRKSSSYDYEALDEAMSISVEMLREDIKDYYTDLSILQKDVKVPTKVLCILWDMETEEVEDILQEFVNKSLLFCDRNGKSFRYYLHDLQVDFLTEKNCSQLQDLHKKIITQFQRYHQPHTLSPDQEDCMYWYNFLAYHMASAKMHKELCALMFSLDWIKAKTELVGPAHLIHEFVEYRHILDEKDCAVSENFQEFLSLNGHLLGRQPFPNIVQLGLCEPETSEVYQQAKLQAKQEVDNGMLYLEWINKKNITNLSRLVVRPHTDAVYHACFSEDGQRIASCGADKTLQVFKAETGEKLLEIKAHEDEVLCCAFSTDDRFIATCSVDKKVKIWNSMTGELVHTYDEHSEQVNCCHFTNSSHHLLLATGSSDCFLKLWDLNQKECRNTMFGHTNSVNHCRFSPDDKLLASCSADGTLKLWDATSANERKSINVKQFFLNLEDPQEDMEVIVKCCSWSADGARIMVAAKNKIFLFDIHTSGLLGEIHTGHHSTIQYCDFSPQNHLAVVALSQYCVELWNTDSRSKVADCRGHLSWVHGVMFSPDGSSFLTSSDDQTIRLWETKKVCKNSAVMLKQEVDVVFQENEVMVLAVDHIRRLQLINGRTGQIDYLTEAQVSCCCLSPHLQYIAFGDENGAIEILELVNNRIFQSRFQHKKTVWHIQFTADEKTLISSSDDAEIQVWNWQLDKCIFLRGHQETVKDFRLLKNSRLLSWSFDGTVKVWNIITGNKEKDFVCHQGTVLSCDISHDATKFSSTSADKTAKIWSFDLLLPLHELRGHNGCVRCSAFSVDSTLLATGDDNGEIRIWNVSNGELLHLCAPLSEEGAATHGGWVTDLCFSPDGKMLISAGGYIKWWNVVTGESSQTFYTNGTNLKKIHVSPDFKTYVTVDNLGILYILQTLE
Outline: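 Material: reconstituted apoptosome with Apaf-1, cytochrome c, caspase-9, procaspase-3, dATP; medium: pH 7.5 Hepes buffer with CHAPS, BSA, DTT; also added: cytochrome c and DEVD-Rh110 substrate; timing: 30 min plus 50 min, RT; signal: Rh110 fluorescence intensity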

Structure (SMILES) | inhibition
COc1ccccc1N1CCN(C(=O)CSc2ncnc3c2cnn3-c2ccc(C)c(C)c2)CC1 | -2.97%
CCCCOc1ccc(NC(=O)CSCC(=O)OCC)cc1 | -4.3%
CC1CCc2[nH]c3ccc(C(=O)N(C)CC(=O)Nc4cccc(F)c4)cc3c2C1 (stereo not given) | 20.4%
CC(C)=CC(=O)Nc1nnc(-c2ccc(F)cc2)s1 | 0.969%
CCn1cc(CN2CCC(C(=O)Nc3cccc(-c4cccc(Cl)c4)c3)CC2)c(C)n1 | 40.5% (active)
CC(NCc1ccccc1OC1CCCC1)c1ccccc1 (stereo not given) | -12%
CN(C)c1ccc(/C=N/Nc2cc(N3CCOCC3)nc(N3CCOCC3)n2)cc1 | 1.31%
C=CC(=O)OCCOCCOCCOCCOC(=O)C=C | -5.63%
O=C(NC1CCCC1)C(c1c(F)cccc1Cl)N(C(=O)c1csnn1)C1CC1 (stereo not given) | 6.38%
COc1ccccc1N=C1SC(C)CN1C(=O)C1CCC1 (stereo not given) | 3.12%
COc1ccc(-n2nc(C(=O)Nc3cc(OC)c(OC)c(OC)c3)c3ccccc3c2=O)c(OC)c1 | 28.5%
COc1ccc(-c2nc3cc(C)ccn3c2NC2CCCCC2)cc1SC1CCCCC1 | 48.4% (active)
CCCC[C@@H]1CN=C(N)N1CCCC | 8.23%
CCOC(=O)C1CCN(C(=O)c2cccc(S(=O)(=O)N(CC)c3ccccc3)c2)CC1 | 45.2% (active)
O=C(Nc1ccccc1Cl)NC1(C(=O)N2CCOCC2)CCCCC1 | -1.88%
C#CCOCCOCCOCCNc1nc(N2CCN(C(=O)[C@H](CCCCN)n3cc([C@@H](N)C(C)CC)nn3)CC2)nc(N2CCN(C(=O)[C@H](Cc3ccc(O)cc3)n3cc([C@@H](N)C(C)CC)nn3)CC2)n1 (stereo not given in full) | -9.37%
CN(CC(=O)NC1CCCC1)S(=O)(=O)c1cnc[nH]1 | -3.15%
Oc1ccc(N=Cc2sc3ccccc3c2Cl)cc1 | 64.8% (active)
COc1cc(CC(=O)N/N=C/c2ccccc2)c([N+](=O)[O-])cc1OC | 8.78%
Cc1nn(C)cc1N1C(=O)c2cccc3c(N)ccc(c23)C1=O | 12.4%
COc1cc(/C=N/NC(=O)c2ccoc2C)ccc1OCCN1CCCCC1 | 10.2%
COCCNc1nc(-n2nc(C)cc2C)nc2sc3c(c12)CCCC3 | 8.1%
O=C(CCCN1CCc2[nH]c3ccc(F)cc3c2C1)c1ccc(F)cc1 | 65% (active)
Cc1ccc2c(c1)C1CN(C)CCC1N2S(=O)(=O)c1cccc(F)c1 (stereo not given) | 1.11%

Structure (SMILES) | inhibition
CC[N+](C)(CC)CCC[n+]1c(-c2ccccc2)c2cc(N)ccc2c2ccc(N)cc21 | 98.2% (active)
Cc1ccc(NC2=NC(c3ccccc3)n3c(nc(C)cc3=O)N2)cc1 (stereo not given) | 5.19%
CC1(C)CC(=O)C=C(c2ccc3ncccc3c2)C1 | -1.2%
COc1ccc(-c2sc3ccccc3c2-c2ccc(OCCN3CCOCC3)cc2)cc1 | 15.7%
COc1ccc(-n2nnnc2SCC(=O)c2ccc(OC)c(OC)c2)cc1 | 1%
COc1ccc(NC(=O)CN(Cc2ccccc2)S(C)(=O)=O)cc1OC | 40.8% (active)
CCCCCCCCCCOC(=O)Cn1c(COc2cccc(OC)c2)[n+](C)c2ccccc21 | 65.3% (active)
COc1ccc(/C=N/Nc2cc(N3CCOCC3)nc(C)n2)c(OC)c1 | 0.02%
CCCCC(=O)Nc1ccc(C(=O)Nc2cc(C(F)(F)F)ccc2Cl)cc1 | 37.6%
CCOCCCNS(=O)(=O)Cc1ccccc1 | 5.85%
CC(=O)N(C1=C(Cl)C(=O)c2ccccc2C1=O)c1ccc(C(=O)O)cc1 | 89% (active)
O=C1C(Cl)=C(N2CCOCC2)C(=O)N1c1ccccc1 | -17.1%
Nc1ccc2nn(-c3ccc(Cl)cc3)nc2c1 | 83.8% (active)
Cc1nc2ccccc2nc(C)c1=NOCc1ccc(Cl)cc1Cl | 8.52%
Cc1ccsc1/C=N/NC(=O)Cc1cc(=O)[nH][nH]1 | 58.3% (active)
CN1CCN(/N=C2/C(=O)Nc3ccc([N+](=O)[O-])cc32)CC1 | -6.13%
Cc1cccc(C)c1NC(=O)CNC(=O)Cc1ccc(Br)cc1 | -1.64%
CC(C)c1ccc2oc(=O)cc(CN3CCN(Cc4ccccc4)CC3)c2c1 | 19.2%
CCOc1cc(-c2nc3cc(C)ccn3c2NCC2CCCO2)ccc1O (stereo not given) | 9.28%
CCOC(=O)CCC(=O)OCC(=O)NC(C)C1CC2CCC1C2 (stereo not given) | 3.06%
CN(C(=O)CN1C(=O)CCSc2ccc(S(=O)(=O)N3CCCC3)cc21)c1ccccc1 | -2.73%
CCCc1c(C)nc2c(Br)cccc2c1Cl | -2.72%
O=C(N/N=C\c1cccnc1)c1cc(-c2ccccc2)nc2c(Cl)cccc12 | 40.1% (active)
CCc1ccc(/C=N/NC(=O)c2nnn(-c3nonc3N)c2CN2CCc3ccccc32)cc1 | 8.04%

Structure (SMILES) | inhibition
O=C(CCC(=O)OCC(F)(F)C(F)F)NCc1ccccc1 | -13%
CCN1C(=S)N[C@@H](CCc2ccccc2)[C@H](C(=O)OC)[C@H]1C | -4.74%
CCOC(=O)c1ccc(NC(=O)c2c(N)n(C)c(=O)[nH]c2=O)cc1 | -13.8%
Cc1c(-c2nn(C)c(=O)c3ccccc23)oc2ccc(F)cc2c1=O | 82% (active)
CCCCc1nnc(NC(=O)CSc2nc(N)cc(=O)[nH]2)s1 | 20.3%
O=C(Nc1cccnc1Cl)c1cc(-c2cccc(Cl)c2)on1 | 3.02%
Cc1ccc(N=C2NC(=O)/C(=C/C=C/c3ccco3)S2)cc1C | 61.8% (active)
COCC(C)OC(=O)c1c(N)n(CCCN2CCOCC2)c2nc3ccccc3nc12 (stereo not given) | 50.9% (active)
COc1ccc(C(CNC(=O)c2ccc(S(=O)(=O)Nc3ccccc3F)cc2)N(C)C)cc1 (stereo not given) | 56.5% (active)
C=CCn1c(N)c(C(=O)OCC(C)C)c2nc3ccccc3nc21 | 54.1% (active)
Cn1cncc1C#Cc1c(-c2ccsc2)sc2ccccc12 | 33.5%
O=C1CCNCCN1[C@H](CO)Cc1ccccc1 | -9.83%
c1ccc(C2CNCc3c2ccc2ccccc32)cc1 (stereo not given) | 13.6%
CC(C)N(Cc1ccccc1)C(=O)COC(=O)c1ccccc1SCC(=O)N1CCCC1 | 1.56%
COc1ccc(CNC(=O)c2ccc(NS(=O)(=O)c3ccc4[nH]c(=O)[nH]c4c3)cc2)cc1OC | 8.25%
CC(C)Oc1ccc(Cc2n[nH]c(=S)n2Cc2ccccc2)cc1Cl | -15.3%
O=C(Cn1nc(CNc2ccc(Cl)cc2)[n+]2c1CCCCC2)c1ccc(Cl)cc1 | 15.2%
COc1ccc(N2CCN(C(=O)c3cn(C)c4ccc(S(=O)(=O)N5CCOCC5)cc4c3=O)CC2)cc1 | -4.77%
O=c1c2ccccc2[nH]c(=S)n1CCN1CCC(=C(c2ccc(F)cc2)c2ccc(F)cc2)CC1 | 15.1%
O=C(Nc1ccc(N2CCOCC2)cc1)c1ccc(-c2ccccc2[N+](=O)[O-])o1 | 2.89%
COc1cc(/C=C2/C(=O)NN(c3cccc(Cl)c3)C2=O)cc(Br)c1O | 5.53%
O=C(c1ccccc1)c1cccn1CC(=O)N1CCN(c2ccc(F)cc2)CC1 | 5.66%
Cc1ccc(NC(=O)c2oc3ccccc3c2C)c([N+](=O)[O-])c1 | 4.97%
CC(C)OCCCNC(=O)CN1C(=O)/C(=C/c2ccccc2F)Oc2ccccc21 | 11%

Structure (SMILES) | inhibition
COc1ccc(C(CNC(=O)c2ccc(NS(=O)(=O)c3ccc(F)c(C)c3)cc2)N(C)C)cc1 (stereo not given) | 26%
COC(=O)C[n+]1cccc2ccccc21 | -1.6%
CCC(CO)Oc1cc(NCc2ccccc2)c2ncn(C3CCCC3)c2c1 (stereo not given) | 32.6%
Cc1ccc(/C=C(\C#N)C(=O)Nc2cccc3ncccc23)o1 | -6.14%
COc1ccc2sc(-c3ccccc3OC)c(-c3ccc(OCCN4CCCC4)cc3)c2c1 | 73.4% (active)
Cn1c(=O)c2c(nc(N3CCOCC3)n2CCNC2=NCCC2)n(C)c1=O | 9.61%
CC(C)(C)NC(=O)CSC(=Nc1ccccc1F)NC#N | -0.507%
CCOC(=O)N1CCC(NC(=O)CCc2cn(C)c3ccccc23)CC1 | 0.184%
COc1ccc(OCCNC(=O)c2cc(C3CC3)nc3c2cnn3C(C)C)cc1 | 15%
O=C(CS(=O)(=O)c1cn(Cc2cccc(F)c2)c2ccccc12)N1CCCCC1 | 18.4%
Cc1ccc(-c2ccc(/C=N/NC(=O)CN3CCOCC3)o2)cc1[N+](=O)[O-] | 73.9% (active)
CCc1nc(C)ccc1OCC(=O)N(CC)CC | -18.1%
CC(C)(C)NC(=O)CN(C(=O)c1csnn1)c1ccccc1-c1ccccc1 | -0.459%
Cc1cc(N=Nc2ccc3ccccc3c2)ccc1O | 4.6%
C#CCOCCOCCOCCNc1nc(N2CCN(C(=O)Cn3cc(CCCCN)nn3)CC2)nc(N2CCN(C(=O)[C@H](CCCCN)n3cc(CCC(=O)O)nn3)CC2)n1 | 2.29%
CN(Cc1ccccc1)C(=O)c1ccc(NC2=NC3CS(=O)(=O)CC3S2)cc1 (stereo not given) | -0.97%
COc1ccc(CCN2CC(C(=O)NCCN3CCNC3=O)CCC2=O)cc1 (stereo not given) | 0.96%
C(=N/Nc1cc(N2CCOCC2)nc(N2CCOCC2)n1)/c1ccccc1 | 76.5% (active)
C[C@@H](C(=O)N1CCNCC1)n1cc(CCC(=O)O)nn1 | 5.94%
O=C(O)c1ccc(NC(=O)c2ccc(COc3ccc(Cl)cc3)o2)cc1 | 3.81%
C=CCn1c(P(C)(=O)O)nc2ccccc21 | 5.81% and -0.524%
COc1cccc2sc3cc(NCC[C@@H]4CCCN4C)ccc3c(=O)c12 | 39.7%
CCC(C)[C@@H](C(=O)N1CCNCC1)n1cc(CCCCN)nn1 (stereo not given in full) | -4.43%
